In ChEMBL document CHEMBL1153864, “Phase transfer catalyzed synthesis of bis-quinolines: antileishmanial activity in experimental visceral leishmaniasis and in vitro antibacterial evaluation” (Eur J Med Chem, 2009):
Values after ≈ are worked out from the molar mass of the structure shown. Active and inactive are the calls of the source. No cut-off for these calls is given here.

How the values were obtained:
[1] = tested on: Salmonella typhimurium; experiment: Antibacterial activity against Salmonella Typhimurium NCTC 74 at 50 ug/ml after 24 hrs by agar dilution method; type: functional, Salmonella enterica subsp. enterica serovar Typhimurium; conditions: Salmonella enterica, NCTC 74, 24 h
How it was run: (§1)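 Agar dilution MIC. Compound dissolved in sterile 0.2% DMSO, diluted in distilled water and mixed into molten nutrient agar (pH 7.2–7.4) at 5, 10, 25, 50; plate with 0.2% DMSO as control. Gram-positives grown 18 h in nutrient broth, Gram-negatives in peptone water. Stationary-phase suspension set to 0.5 McFarland, diluted 1:100, spot-inoculated at about 10^5 CFU per loopful. Plates held 24 h at 37 °C (up to 72 h if needed). MIC is the lowest level with no growth.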

[2] = tested on: Staphylococcus aureus; experiment: Antibacterial activity against Staphylococcus aureus ML145 ug/ml after 24 hrs by agar dilution method; type: functional; conditions: ML145, 24 h; how it was run: as §1
[3] = tested on: Proteus mirabilis; experiment: Antibacterial activity against Proteus mirabilis 175 at 25 ug/ml after 24 hrs by agar dilution method; type: functional, organism-based; how it was run: as §1
[4] = tested on: Bacillus licheniformis; experiment: Antibacterial activity against […] Bacillus licheniformis NCTC 10341 at 10 ug/ml after 24 hrs by agar dilution method; type: functional, organism-based; how it was run: as §1
[5] = tested on: Vibrio cholerae; experiment: Antibacterial activity against Vibrio cholerae 582 at 5 ug/ml after 24 hrs by agar dilution method; type: functional; conditions: Vibrio cholerae, 582, 24 h
[6] = tested on: Shigella dysenteriae; experiment: Antibacterial activity against Shigella dysenteriae 7 NCTC 519/66 at 10 ug/ml after 24 hrs by agar dilution method; type: functional; conditions: 7 NCTC 519/66, 24 h
[7] = tested on: Leishmania donovani; experiment: Antileishmanial activity against Leishmania donovani MHOM/IN/1983/AG83 promastigotes after 4 hrs by MTT assay; type: functional, organism-based; conditions: MHOM/IN/1983/AG83, 4 h
How it was run: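 AG83 promastigotes kept at 22 °C in M199 + 10% FBS. Log-phase cells (2×10^6/ml) exposed 2 h at 22 °C to 1, 3, 5, 7, 10, 15 compound; DMSO at 0.1% final. Cells washed with PBS, incubated 4 h at 22 °C with MTT (2 mg/ml). Formazan dissolved in DMSO and read at 570 nm; % lysis computed, IC50 by linear regression.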

[8] = tested on: Salmonella typhimurium; experiment: Antibacterial activity against Salmonella Typhimurium NCTC 74 at 25 ug/ml after 24 hrs by agar dilution method; type: functional, organism-based; conditions: Salmonella enterica subsp. enterica serovar Typhimurium; how it was run: as §1
[9] = tested on: Vibrio cholerae; experiment: Antibacterial activity against Vibrio cholerae 582 after 24 hrs by agar dilution method; type: functional; conditions: Vibrio cholerae, 582, 24 h
[10] = tested on: Shigella dysenteriae; experiment: Antibacterial activity against Shigella dysenteriae 7 NCTC 519/66 at 25 ug/ml after 24 hrs by agar dilution method; type: functional; conditions: 7 NCTC 519/66, 24 h
[11] = tested on: Proteus mirabilis; experiment: Antibacterial activity against Proteus mirabilis 175 at 50 ug/ml after 24 hrs by agar dilution method; type: functional; conditions: Proteus mirabilis, 175, 24 h; how it was run: as §1
[12] = tested on: Leishmania donovani; experiment: Antileishmanial activity against Leishmania donovani MHOM/IN/1983/AG83 promastigotes assessed as induction of vacuolization at 11.5 ug/ml after 2 hrs by transmission electron microscopy; type: functional, organism-based
How it was run: (§2)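 Log-phase promastigotes, grown at 22 °C in M199 with 10% FBS, were exposed for 2 h to the compound; controls received 0.1% DMSO alone. Cells were then sectioned, stained on copper grids with uranyl acetate and lead acetate for 10-15 min each, and examined by TEM for ultrastructural changes.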

[13] = tested on: Escherichia coli; experiment: Antibacterial activity against Escherichia coli K-12 Row at 50 ug/ml after 24 hrs by agar dilution method; type: functional; how it was run: as §1
[14] = tested on: Leishmania donovani; experiment: Antileishmanial activity against Leishmania donovani MHOM/IN/1983/AG83 promastigotes assessed as induction of kinetoplast enlargement at 11.5 ug/ml after 2 hrs by transmission electron microscopy; type: functional, organism-based
[15] = tested on: Shigella dysenteriae; experiment: Antibacterial activity against Shigella dysenteriae 6 NCTC 100/54 at 25 ug/ml after 24 hrs by agar dilution method; type: functional, organism-based
[16] = tested on: Vibrio cholerae; experiment: Antibacterial activity against Vibrio cholerae 569B at 50 ug/ml after 24 hrs by agar dilution method; type: functional
[17] = tested on: Leishmania donovani; experiment: Antileishmanial activity against Leishmania donovani MHOM/IN/1983/AG83 promastigotes infected BALB/c mouse assessed as spleen weight at 12.5 mg/kg, ip administered two times per week for 4 weeks; type: functional; conditions: route intraperitoneal
How it was run: (§3)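 BALB/c mice (4-6 weeks) were infected iv with 2 × 10^7 freshly transformed promastigotes. One month later, groups were dosed ip in 0.2% Tween 80 in PBS (0.02 M), twice weekly for one month (8 doses); controls got vehicle only. Mice were killed one month post-treatment and spleen and liver were weighed. Parasite load came from Giemsa impression smears as organ weight (mg) × amastigotes per cell nucleus × 2 × 10^5. Values are mean ± S.E. of 5 mice; unpaired t-test.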

[18] = tested on: Staphylococcus aureus; experiment: Antibacterial activity against Staphylococcus aureus ML145 at 50 ug/ml after 24 hrs by agar dilution method; type: functional; conditions: ML145, 24 h; how it was run: as §1
[19] = tested on: Leishmania donovani; experiment: Antileishmanial activity against Leishmania donovani MHOM/IN/1983/AG83 promastigotes infected BALB/c mouse assessed as reduction in spleen parasite burden at 12.5 mg/kg, ip administered two times per week for 4 weeks relative to control; type: functional; design: scale not given: the % may be the effect or the level left; conditions: route intraperitoneal; how it was run: as §3
[20] = tested on: Shigella dysenteriae; experiment: Antibacterial activity against Shigella dysenteriae 6 NCTC 100/54 at 5 ug/ml after 24 hrs by agar dilution method; type: functional, organism-based
[21] = tested on: Escherichia coli; experiment: Antibacterial activity against Escherichia coli K-12 Row at 10 ug/ml after 24 hrs by agar dilution method; type: functional, organism-based; how it was run: as §1
[22] = tested on: Pseudomonas aeruginosa; experiment: Antibacterial activity against Pseudomonas aeruginosa ATCC 27853 at 5 ug/ml after 24 hrs by agar dilution method; type: functional, organism-based; how it was run: as §1
[23] = tested on: Leishmania donovani; experiment: Antileishmanial activity against Leishmania donovani MHOM/IN/1983/AG83 promastigotes assessed as induction of kinetoplast enlargement at 2 ug/ml after 2 hrs by transmission electron microscopy; type: functional, organism-based; how it was run: as §2
[24] = tested on: Mus musculus; experiment: Toxicity in BALB/c mouse assessed as effect on serum glutamate oxaloacetate transaminase levels at 12.5 mg/kg, ip administered two times per week for 4 weeks; type: organism-based; design: dose 12.5 mg/kg, route intraperitoneal; conditions: in vivo, 672 h
How it was run: (§4)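 Normal BALB/c mice were dosed ip twice per week for 4 weeks. Blood was collected one month after treatment, and serum SGPT and SGOT (IU/l) and blood urea (mg/dl) were measured with commercial kits and compared with untreated normal mice.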

[25] = tested on: Shigella dysenteriae; experiment: Antibacterial activity against Shigella dysenteriae 7 NCTC 519/66 at 5 ug/ml after 24 hrs by agar dilution method; type: functional, organism-based
[26] = tested on: Salmonella typhimurium; experiment: Antibacterial activity against Salmonella Typhimurium NCTC 74 at 10 ug/ml after 24 hrs by agar dilution method; type: functional, organism-based; conditions: Salmonella enterica subsp. enterica serovar Typhimurium; how it was run: as §1
[27] = tested on: Vibrio cholerae; experiment: Antibacterial activity against Vibrio cholerae 582 at 50 ug/ml after 24 hrs by agar dilution method; type: functional; conditions: Vibrio cholerae, 582, 24 h
[28] = tested on: Leishmania donovani; experiment: Antileishmanial activity against Leishmania donovani MHOM/IN/1983/AG83 promastigotes infected BALB/c mouse assessed as spleen weight at 5.5 mg/kg, ip administered two times per week for 4 weeks; type: functional; conditions: route intraperitoneal; how it was run: as §3
[29] = tested on: Escherichia coli; experiment: Antibacterial activity against Escherichia coli ATCC 25938 at 50 ug/ml after 24 hrs by agar dilution method; type: functional; conditions: ATCC 25938, 24 h; how it was run: as §1
[30] = tested on: Mus musculus; experiment: Toxicity in BALB/c mouse assessed as effect on serum glutamate pyruvate transaminase levels at 12.5 mg/kg, ip administered two times per week for 4 weeks; type: organism-based; design: dose 12.5 mg/kg, route intraperitoneal; conditions: in vivo, 672 h; how it was run: as §4
[31] = tested on: Vibrio cholerae; experiment: Antibacterial activity against Vibrio cholerae 569B after 24 hrs by agar dilution method; type: functional
[32] = tested on: Proteus mirabilis; experiment: Antibacterial activity against Proteus mirabilis 7 after 24 hrs by agar dilution method; type: functional; conditions: Proteus mirabilis, 7, 24 h; how it was run: as §1

Clc1ccc(OCOc2ccc(Cl)c3cccnc23)c2ncccc12
inhibition at 50 µg/mL [1]: 100% | MIC [2]: 5 µg/mL (≈ 13.5 µM) | Activity [3]: inactive | Activity [4]: inactive | inhibition at 5 µg/mL [5]: 100% | inhibition at 10 µg/mL [6]: 100% | IC50 [7]: 2 µg/mL (≈ 5.39 µM) | Activity [8]: inactive | MIC [9]: 5 µg/mL (≈ 13.5 µM) | inhibition at 25 µg/mL [10]: 100% | inhibition at 50 µg/mL [11]: 100% | Activity [12]: Active | inhibition at 50 µg/mL [13]: 100% | Activity [14]: Active | Activity [15]: inactive | inhibition at 50 µg/mL [16]: 100% | Activity [17]: 90 mg | inhibition at 50 µg/mL [18]: 100% | Activity [19]: 95% | Activity [20]: inactive | Activity [21]: inactive | Activity [22]: inactive | Activity [23]: Active | Activity [24]: Non-toxic | Activity [25]: inactive | Activity [26]: inactive | inhibition at 50 µg/mL [27]: 100% | Activity [28]: 175 mg | inhibition at 50 µg/mL [29]: 100% | Activity [30]: Non-toxic | MIC [31]: 25 µg/mL (≈ 67.3 µM) | MIC [32]: 50 µg/mL (≈ 135 µM)
